HTR2A ag: agonists of mouse serotonin 5-HT2A receptor (HTR2A); P35363; CHO-K1 mHTR2A beta-arrestin complementation, luminescence; percent of 30 µM serotonin response; activation, % at 7.6 µM; hit rate 0.66% among 360,000; AID 624169;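 active = activation above a run cutoff, the mean activation of all tested compounds plus 3 SD, cut at about 14% in these data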
AHR act: human AHR activation. AHR-responsive luciferase reporter cells, luminescence. hit rate 2.5% among 320,000. activation, % at 5 µM. P35869; in the data active = activation above about 47%
FXN GAA850 act: activators of GAA850 frataxin (FXN) promoter; HEK293 lucGAA850 FXN promoter luciferase reporter, 24 h; percent of 10 µM SAHA response; activation, % at 6 µM; hit rate 0.56% among 360,000;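 active = activation above the average of all compounds screened plus 3 SD, cutoff fixed separately per campaign, cut at about 7.5% in these data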
MC4R ag barr: agonists of human melanocortin 4 receptor (MC4R) beta-arrestin; U2OS MC4R beta-arrestin complementation, luminescence; percent of melanotan II response, DMSO zero; activation, % at 8.9 µM; hit rate 0.98% among 360,000; AID 540308;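 active = activation above a per-plate cutoff, the mean activation of sample wells on that plate plus 3 SD, cut at about 8% in these data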
MC4R antagonist: human MC4R antagonism in cAMP assay. P32245. hit rate 0.48% among 360,000. MC4R-expressing cells, MTII-stimulated cAMP, LANCE TR-FRET. AID 540295. inhibition, % at 6.5 µM;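 active = inhibition above its plate's cutoff, the mean of tested wells on that plate plus 3 SD, cut at about 29% in these data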
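Assay system: U2OS cells stably expressing human melanocortin 4 receptor (MC4R) / Dosing: 6.5 µM / Timing: compound 30 min, challenge 1 h, detection 1 h / Measured by: Eu-cAMP/anti-cAMP TR-FRET, emission 671 nm / Replicates: singlicate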
OPRM1 ag: counter-screen for mouse HTR2A agonists: human mu opioid receptor agonists | shares compounds with HTR2A ag | U2OS OPRM1 beta-arrestin PathHunter, luminescence; DMSO 0%, DAMGO 9.3 µM 100% | activation, % at 9.3 µM | hit rate 5.3% among 2,300 | AID 624380;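 active = mean activation above the mean of DMSO-only wells plus 3 SD, cut at about 0.5% in these data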
m5-HT2A ag conf: confirmation of mouse HTR2A serotonin receptor agonists | shares compounds with HTR2A ag | CHO-K1 PathHunter beta-arrestin recruitment, luminescence; DMSO 0%, 30 µM serotonin 100% | activation, % at 7.6 µM | hit rate 19% among 2,300 | AID 624381;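 active = mean activation across triplicates above the hit threshold derived in the original primary screen, cut at about 15% in these data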
Hits are given with their value; 0 = inactive; - = no result shown; ! = not active in a repeat. This is a sample that favours compounds with a hit; in the whole collection about 4.7% have one here.

SMILES | HTR2A ag | AHR act | FXN GAA850 act | MC4R ag barr | MC4R antagonist | OPRM1 ag | m5-HT2A ag conf
CC[C@@H]1C(=O)OC[C@@H]1Cc1cncn1C | 0 | 0 | 0 | 0 | 0 | - | -
CCOP(=O)(OCC)C(NC(=O)c1cccc(C)c1)C(Cl)(Cl)Cl (stereo not given) | 0 | 0 | 0 | 0 | 0 | - | -
Cc1cc(C)n2c(Br)c(CN3CC4CC(C3)c3cccc(=O)n3C4)nc2n1 (stereo not given) | 22 | 0 | 0 | 0 | 0 | 0 | 0
O=c1[nH]c(=O)n(Cc2ccco2)c(O)c1/C=N/N1CCCCCC1 | 0 | 0 | 0 | 0 | 0 | - | -
CC(N)Cc1c[nH]c2ccc(O)cc12 (stereo not given) | 49 | - | 0 | 0 | 0 | 0 | 32
CCCN1CCO[C@@H]2c3cc(O)ccc3OC[C@H]21 | 58 | 0 | 0 | 0 | 0 | 0 | 161
CC[C@@H]1C(=O)OC[C@@H]1Cc1cncn1C | 18! | 0 | 0 | 0 | 0 | 0 | 0
O=C1C2C3CCC(O3)C2C(=O)N1CCO (stereo not given) | 0 | 0 | 0 | 0 | 0 | - | -
N#CC12CNCC1CN=N2 (stereo not given) | 22 | 0 | 0 | 0 | 0 | 0 | 0
CC(C)c1ccccc1OCC(=O)N1CCCN(C)CC1 | 0 | 0 | 0 | 0 | 0 | - | -
C[C@]12CCC3[C@@H](CC[C@@H]4C[C@H](O)CC[C@]34C)[C@@H]1CCC2=O (stereo not given in full) | 0 | 0 | 0 | 0 | 0 | - | -
COC(=O)C1=C(c2ccc(C(C)=O)cc2)C[C@@H]2CC[C@H]1N2C(=O)N1CCCCC1 | 0 | 0 | 0 | 0 | 0 | - | -
O=[N+]([O-])c1ccc(OP(=O)(O)Oc2ccc([N+](=O)[O-])cc2)cc1 | 0 | - | 0 | 0 | 0 | - | -
C[C@]12CC[C@H](OS(=O)(=O)O)CC1=CC[C@@H]1[C@@H]2CC[C@]2(C)C(=O)CC[C@@H]12 | 15! | 0 | 0 | 0 | 0 | 0 | 0
CNC(=O)Nc1ccc(C(=O)N/N=C\C23CC[C@@H](O)CC2(O)CC[C@@H]2[C@@H]3CCC3(C)C(C4=CC(=O)OC4)CCC23O)cc1 (stereo not given in full) | 0 | 0 | 0 | 0 | 0 | - | -
CCCCCn1c(=O)c(C(=O)NCc2ccco2)c(O)c2ccccc21 | 18 | 0 | 0 | 0 | 0 | 0 | 0
Cn1c(O)c(C(=O)c2ccccc2)c(=O)n(C)c1=O | 18 | 0 | 0 | 0 | 0 | 0 | 0
C[C@H]1CC[C@@H]2[C@@H](C)[C@H]3[C@H](C[C@H]4[C@@H]5CC=C6C[C@@H](O[C@@H]7O[C@H](CO)[C@H](O)[C@H](O[C@@H]8O[C@H](CO)[C@@H](O)[C@H](O)[C@H]8O)[C@H]7O[C@@H]7O[C@@H](C)[C@H](O)[C@@H](O)[C@H]7O)CC[C@]6(C)[C@H]5CC[C@]34C)N2C1 | 0 | 0 | 0 | 0 | 0 | - | -
COc1cc(CCN)ccc1O | 0 | 0 | 0 | 0 | 0 | - | -
N#CC1c2ccccc2C=CN1C(=O)c1ccc(N(CCCl)CCCl)cc1 (stereo not given) | 24 | - | 0 | 0 | 0 | 0 | 0
CC(C)N1CCN(Cc2c[nH]c3ccccc23)CC1CCO (stereo not given) | 0 | - | 0 | 0 | 0 | - | -
CCCCCSc1cc(OC)c(CCN)cc1OC | 30 | 0 | 0 | 0 | 0 | 0 | 0
O=c1cccc2n1CC1CC2CN(C(c2cccc(F)c2)c2sc3ncnn3c2O)C1 (stereo not given) | 16 | 0 | 0 | 0 | 0 | 0 | 0
Fc1ccccc1CN1Cc2ccccc2-n2nncc2C1 | 0 | - | 0 | 0 | 0 | - | -
CC12CC3CC(C)(C1)CC(N)(C3)C2 | 18! | 0 | 0 | 0 | 0 | 0 | 0
SMILES | HTR2A ag | AHR act | FXN GAA850 act | MC4R ag barr | MC4R antagonist | OPRM1 ag | m5-HT2A ag conf
COc1ccc(-n2nnnc2C(c2cc3ccccc3o2)N2CCC(n3c(=O)[nH]c4ccccc43)CC2)cc1 (stereo not given) | 16 | - | - | - | - | - | 0
O=C1NCCCCC1(Cl)Cl | 17 | - | 0 | 0 | 0 | 0 | 0
CC(C)(C)N1CC(C(=O)c2ccccc2)C1c1ccccc1 (stereo not given) | 0 | - | 0 | 0 | 0 | - | -
CCCCCCC(C)(C)c1ccc([C@@H]2C[C@H](O)CC[C@H]2CCCO)c(O)c1 | 29 | 0 | 0 | 0 | 0 | 0.8 | 23
CCCCCCCSc1cc(OC)c(CCN(C)C)cc1OC | 34 | 0 | 0 | 0 | 0 | 0 | 17
COc1cccc(C(c2nnnn2C(C)(C)C)N2CCC3(CC2)C(=O)NCN3c2ccccc2)c1OC (stereo not given) | 0 | - | - | - | - | - | -

Bioassay records: PubChem BioAssay, The Scripps Research Institute Molecular Screening Center
